Key:
[1] = In vivo inhibition of ethanol metabolism following 1 mMol/Kg i.p.; settings: ip
Alcohol dehydrogenase = Alcohol dehydrogenase (Equus caballus, UniProt P00327+P00328); experiment: In vitro inhibition against horse liver alcohol dehydrogenase
[2] = biological target: T1, Alcohol dehydrogenase (Equus caballus) (UniProt P00327+P00328); experiment: Slope inhibition constant was determined against horse liver alcohol dehydrogenase in presence of ethanol
Procedure, shortened: (§1)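 Purified horse liver enzyme with ethanol varied as substrate and NAD+ as coenzyme. At least three inhibitor concentrations were tested (e.g. 0–0.2 mM). Initial velocities were followed at 340 nm, 32 points in one experiment. Intercept and slope constants were derived from double-reciprocal plots fitted to uncompetitive or noncompetitive equations.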

[3] = Intercept inhibition constant was determined in vitro against purified rat liver alcohol dehydrogenase in presence of ethanol
Procedure, shortened: (§2)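 Rat liver enzyme partially purified by (NH4)2SO4 fractionation, DEAE-cellulose and Sephadex G-100. Assays ran in 83 mM potassium phosphate pH 7.3 with 40 mM KCl (μ 0.25) at 37.8 °C, with 0.5 mM NAD+, ethanol at 0.4–2 mM and inhibitor at 0–0.6 mM. Initial rates were read at 340 nm, 32 points per experiment.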

[4] = Michaelis-Menten's constant was determined in vivo against rat liver alcohol dehydrogenase in presence of ethanol; type: organism-based
Procedure, shortened: (§3)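 Fed male Sprague-Dawley rats (175–280 g) received inhibitor ip (0.1 M sulfoxide or ≤0.46 M amide in saline) at 0–1.0 mmol/kg. Ten minutes later ethanol (3.26 M) was given ip at 7.69, 10.9 or 19.6 mmol/kg. Tail blood was sampled over time and ethanol measured by GC against a tert-butyl alcohol internal standard. Rate was derived by Widmark's method.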

[5] = biological target: T1, Alcohol dehydrogenase (Equus caballus); experiment: Slope inhibition constant was determined against horse liver alcohol dehydrogenase in presence of acetaldehyde
Procedure, shortened: (§4)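 Purified horse liver enzyme, reverse reaction. Freshly distilled acetaldehyde was varied (1–5 mM; 0.4–2.0 mM in some runs) with 0.1 mM NADH and at least three inhibitor levels. Initial velocities were read as A340 change, 32 points per experiment, and inhibition constants were obtained from double-reciprocal fits.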

[6] = Intercept inhibition constant was determined in vivo against rat liver alcohol dehydrogenase in presence of ethanol; type: organism-based
Procedure, shortened: as §3

[7] = biological target: T1, Alcohol dehydrogenase (Equus caballus); experiment: Intercept inhibition constant was determined against horse liver alcohol dehydrogenase in presence of acetaldehyde
Procedure, shortened: as §4

[8] = biological target: T1, Alcohol dehydrogenase (Equus caballus); experiment: Intercept inhibition constant was determined against horse liver alcohol dehydrogenase in presence of ethanol
Procedure, shortened: as §1

[9] = In vivo inhibition of ethanol metabolism following 1 mMol/Kg i.p.
[10] = Slope inhibition constant was determined against purified rat liver alcohol dehydrogenase in presence of ethanol
Procedure, shortened: as §2

[11] = Michaelis-Menten's constant was determined in vitro against purified rat liver alcohol dehydrogenase in presence of ethanol
Procedure, shortened: as §2

CC(C)CC(N)=O [12] = experiment: (§5) Michaelis-Menten's constant was determined against horse liver alcohol dehydrogenase in presence of acetaldehyde; settings: Equus caballus
Procedure, shortened: as §4

[O-][S+]1CCCC1 [13] = as §5; settings: Equus caballus
Procedure, shortened: as §4

CC(C)CC(N)=O [14] = experiment: (§6) Michaelis-Menten's constant was determined against horse liver alcohol dehydrogenase in presence of ethanol; settings: Equus caballus
Procedure, shortened: as §1

[O-][S+]1CCCC1 [15] = as §6; settings: Equus caballus
Procedure, shortened: as §1

Sequence of Alcohol dehydrogenase (Equus caballus) (from UniProt P00327+P00328) (P00328 whole entry, looked up): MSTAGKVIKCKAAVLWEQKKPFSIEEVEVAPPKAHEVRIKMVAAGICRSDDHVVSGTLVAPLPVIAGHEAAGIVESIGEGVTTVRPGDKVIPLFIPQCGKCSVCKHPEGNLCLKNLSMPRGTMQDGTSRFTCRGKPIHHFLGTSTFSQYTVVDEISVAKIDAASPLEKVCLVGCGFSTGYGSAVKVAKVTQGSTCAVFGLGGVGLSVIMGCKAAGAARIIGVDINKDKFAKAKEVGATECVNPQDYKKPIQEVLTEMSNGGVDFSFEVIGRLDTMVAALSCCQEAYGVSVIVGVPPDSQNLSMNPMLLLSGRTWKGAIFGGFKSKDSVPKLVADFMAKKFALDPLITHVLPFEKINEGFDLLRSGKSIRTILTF
Sequence of Alcohol dehydrogenase (Equus caballus) (from UniProt P00327+P00328) (P00327 whole entry, looked up): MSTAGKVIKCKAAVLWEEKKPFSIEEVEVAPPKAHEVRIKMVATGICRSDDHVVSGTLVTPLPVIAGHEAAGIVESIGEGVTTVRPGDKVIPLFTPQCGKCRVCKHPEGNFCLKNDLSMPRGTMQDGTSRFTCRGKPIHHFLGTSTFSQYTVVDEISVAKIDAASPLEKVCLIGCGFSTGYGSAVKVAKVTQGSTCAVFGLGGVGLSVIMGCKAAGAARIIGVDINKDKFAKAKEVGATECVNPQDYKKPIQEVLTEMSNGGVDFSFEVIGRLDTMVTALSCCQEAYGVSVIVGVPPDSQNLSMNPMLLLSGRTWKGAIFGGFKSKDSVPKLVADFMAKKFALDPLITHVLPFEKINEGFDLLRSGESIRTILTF

| Molecule | Ki (Alcohol dehydrogenase) | inhibition in vivo at 1000 µmol/kg [1] | other results |
| --- | --- | --- | --- |
| [O-][S+]1CCC1 | 0.15 mM | 25% |  |
| NC(N)=S [THIOUREA] | 42 mM |  |  |
| O=C1CCCCN1 | 13 mM |  |  |
| C[S+]([O-])Cc1ccccc1 (stereo unspecified) | 5 mM | 13% |  |
| CC[S+]([O-])c1ccccc1 (stereo unspecified) | 12.5 mM |  |  |
| [O-][S+]1CCCC1 | 0.019 mM |  | inhibition [9]: 63%; Kis [2]: 130 µM; Kii [3]: 200 µM; Km [4]: 2000 µM/kg; Kis [5]: 11 µM; Kii [6]: 340 µM/kg; Kis [10]: 230 µM; Kii [7]: 71 µM; Km [11]: 350 µM; Kii [8]: 19 µM |
| CC[S+](C)[O-] (stereo unspecified) | 0.5 mM | 16% |  |
| CC(C)C[S+](C)[O-] (stereo unspecified) | 0.34 mM | 14% |  |
| Alcohol dehydrogenase (Equus caballus) (from UniProt P00327+P00328) |  |  | Km (CC(C)CC(N)=O [12]): 150 µM; Km ([O-][S+]1CCCC1 [13]): 230 µM; Km (CC(C)CC(N)=O [14]): 900 µM; Km ([O-][S+]1CCCC1 [15]): 620 µM |
| C[S+]([O-])c1ccccc1 (stereo unspecified) [METHYLPHENYLSULFOXIDE] | 0.2 mM | 19% |  |
| O=C1CC[S+]([O-])CC1 | 9.7 mM |  |  |
| NNC(N)=S [THIOSEMICARBAZIDE] | 1.9 mM |  |  |
| [O-][S+]1CCOCC1 | 10.6 mM |  |  |
| CCCCCCCCCCCCCC[S+](C)[O-] (stereo unspecified) | 0.01 mM | 15% |  |
| [O-][S+]1CCNCC1 | 120 mM |  |  |
| CCCCCC[S+](C)[O-] (stereo unspecified) | 0.047 mM | 67% |  |
| C=C[S+]([O-])c1ccccc1 (stereo unspecified) | 0.5 mM |  |  |
| [O-][S+]1CCCCC1 | 0.48 mM | 21% |  |
| CCCCCCCCC(N)=O [NONANOAMIDE] |  | 15% |  |
| NC(=O)C(F)(F)C(F)(F)C(F)(F)F [HEPTAFLUOROBUTYRAMIDE] | 2 mM |  |  |
| CC(C)(Br)C(N)=O |  | 5% |  |

Now from value to molecule, other results behind:

| Ki (Alcohol dehydrogenase) | Molecule | inhibition in vivo at 1000 µmol/kg [1] | other results |
| --- | --- | --- | --- |
| 5.3 mM | NC(=O)CCCl | 15% |  |
| 0.15 mM | CC(C)(C)CC(N)=O | 71% |  |
| 5.8 mM | NC(=O)C(O)CCO (stereo unspecified) |  |  |
| 4.4 mM | NC(=O)CCCCO | 9% |  |
| 8.5 mM | NC(=O)CCO | 15% |  |
| 1.5 mM | NC(=O)CCCCCO | 24% |  |
| 0.79 mM | NC(=O)C1CC1 [CYCLOPROPANECARBOXYLIC ACID AMIDE] | 29% |  |
| 0.6 mM | COCC(N)=O [METHOXYACETAMIDE] | 18% |  |
| 0.43 mM | CC(C)CC[S+](C)[O-] (stereo unspecified) | 19% |  |
| 0.02 mM | CC(C)CC(N)=O [ISOVALERAMIDE] | 78% | Kis [2]: 160 µM; Kii [3]: 20 µM; Km [4]: 1500 µM/kg; Kis [5]: 11 µM; Kii [6]: 180 µM/kg; Kii [7]: 460 µM; Kii [8]: 20 µM |
| 0.22 mM | CC(C)C(N)=O [ISOBUTYRAMIDE] | 36% |  |
| 6.8 mM | NC(=O)CCCO | 5% |  |
| 36 mM | NC(=O)CSCC(N)=O | 7% |  |
| 1.1 mM | CC[S+]([O-])CC |  |  |
| 2.9 mM | CC(C)C(=O)NN |  |  |
